# Data from article PMC6605684 (The Journal of General Physiology, 2019).
# Values joined by “and” are separate entries in the source; they are usually repeats but may differ in a detail not shown here. Equal entries are not always repeated.
# Columns and labels:
# [1] = molecular target: Y304F-CFTR (Homo sapiens, UniProt P13569, Y304F); assay: Inside-out patch-clamp of CFTR currents in transfected CHO cells; assay type: cell-based
# Method in brief: (§1)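 CFTR construct and GFP plasmid cotransfected into CHO cells, held at 27°C for 2–6 d. Inside-out patches at room temperature, −30 mV, NMDG-Cl solutions at pH 7.4. Channels preactivated with 25 IU PKA plus 2 mM MgATP, then test compound (max 40 µM) applied in 2 mM ATP. ATP-subtracted steady-state currents normalized to the 3 µM response in the same patch. Hill fit with base 0 and maximum 1; EC50 ± SD of fit; 3–7 patches per point.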
# [2] = molecular target: D993A-CFTR (Homo sapiens, UniProt P13569, D993A); assay: as above; assay type: cell-based
# Method in brief: as §1
# [3] = molecular target: N1138F/G551D-CFTR (Homo sapiens, UniProt P13569, G551D/N1138F); assay: as above; assay type: cell-based
# Method in brief: as §1
# [4] = molecular target: F312A-CFTR (Homo sapiens, UniProt P13569, F312A); assay: Inside-out patch-clamp of CFTR currents in transfected CHO cells; assay type: cell-based; details: for ΔΔG: vs WT
# [5] = molecular target: F229A-CFTR (Homo sapiens, UniProt P13569, F229A); assay: Inside-out patch-clamp of CFTR currents in transfected CHO cells; assay type: cell-based
# Method in brief: as §1
# [6] = molecular target: S182A-CFTR (Homo sapiens, UniProt P13569, S182A); assay: as above; assay type: cell-based
# Method in brief: as §1
# [7] = molecular target: R347S-CFTR (ΔR-CFTR background) (Homo sapiens, UniProt P13569, R347S); assay: Inside-out patch-clamp of CFTR currents in transfected CHO cells; assay type: cell-based; details: pH 7.4
# Method in brief: (§2)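 Channels in ATP exposed to test compound at pH 7.4; percent change of mean current scored. Perfusate then switched to pH 5.5, with or without prior compound exposure at pH 7.4. Fold increase taken as peak current at pH 5.5 divided by mean current at pH 7.4.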
# [8] = molecular target: F931A-CFTR (Homo sapiens, UniProt P13569, F931A); assay: Inside-out patch-clamp of CFTR currents in transfected CHO cells; assay type: cell-based
# Method in brief: as §1
# [9] = molecular target: R347D-CFTR (ΔR-CFTR background) (Homo sapiens, UniProt P13569, R347D); assay: Inside-out patch-clamp of CFTR currents in transfected CHO cells; assay type: cell-based; details: pH 7.4
# Method in brief: as §2
# [10] = molecular target: T1, G551D-CFTR (Homo sapiens, UniProt P13569, G551D); details: ref Yeh et al., 2017, cited from earlier work
# T1 sequence (P13569 whole entry G551D): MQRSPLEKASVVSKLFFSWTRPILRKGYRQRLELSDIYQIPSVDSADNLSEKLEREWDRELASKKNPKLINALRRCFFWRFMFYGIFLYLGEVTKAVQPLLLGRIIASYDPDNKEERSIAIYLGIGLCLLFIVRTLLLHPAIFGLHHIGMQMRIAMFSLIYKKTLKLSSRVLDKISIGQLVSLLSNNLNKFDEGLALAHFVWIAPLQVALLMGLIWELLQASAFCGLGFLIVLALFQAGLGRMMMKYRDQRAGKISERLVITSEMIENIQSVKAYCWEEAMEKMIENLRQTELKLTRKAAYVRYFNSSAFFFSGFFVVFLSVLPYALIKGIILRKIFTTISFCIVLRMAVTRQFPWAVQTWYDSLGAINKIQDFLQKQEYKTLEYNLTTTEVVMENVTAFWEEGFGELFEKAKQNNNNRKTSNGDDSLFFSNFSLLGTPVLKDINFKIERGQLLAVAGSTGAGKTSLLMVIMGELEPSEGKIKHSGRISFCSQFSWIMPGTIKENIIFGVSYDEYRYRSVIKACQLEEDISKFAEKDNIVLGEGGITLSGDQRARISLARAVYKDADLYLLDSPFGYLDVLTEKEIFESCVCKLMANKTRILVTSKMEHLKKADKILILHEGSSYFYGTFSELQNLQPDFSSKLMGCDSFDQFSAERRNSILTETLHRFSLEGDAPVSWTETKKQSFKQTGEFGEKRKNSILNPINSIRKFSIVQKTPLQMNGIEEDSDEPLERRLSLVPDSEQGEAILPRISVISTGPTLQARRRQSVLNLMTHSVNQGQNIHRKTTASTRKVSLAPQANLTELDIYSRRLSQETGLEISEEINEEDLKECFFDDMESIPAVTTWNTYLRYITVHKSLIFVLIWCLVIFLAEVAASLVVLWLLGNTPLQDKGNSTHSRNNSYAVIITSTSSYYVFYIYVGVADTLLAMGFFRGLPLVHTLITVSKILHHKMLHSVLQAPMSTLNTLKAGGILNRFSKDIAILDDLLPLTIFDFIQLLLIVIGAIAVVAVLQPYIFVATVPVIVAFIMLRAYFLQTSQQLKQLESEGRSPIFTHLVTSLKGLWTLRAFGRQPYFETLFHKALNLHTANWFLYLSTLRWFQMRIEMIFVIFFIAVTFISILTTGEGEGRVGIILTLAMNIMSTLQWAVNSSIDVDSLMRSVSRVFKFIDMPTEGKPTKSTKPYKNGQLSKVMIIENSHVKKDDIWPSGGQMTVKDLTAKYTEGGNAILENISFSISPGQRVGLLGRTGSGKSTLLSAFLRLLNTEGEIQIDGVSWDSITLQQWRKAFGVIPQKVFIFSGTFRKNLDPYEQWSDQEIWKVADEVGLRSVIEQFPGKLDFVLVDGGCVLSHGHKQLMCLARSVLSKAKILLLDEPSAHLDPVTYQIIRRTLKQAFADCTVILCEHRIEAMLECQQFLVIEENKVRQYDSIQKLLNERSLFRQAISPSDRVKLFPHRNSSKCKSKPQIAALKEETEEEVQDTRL
# [11] = molecular target: WT-mCFTR (Mus musculus, UniProt P26361); assay: Inside-out patch-clamp of CFTR currents in transfected CHO cells; assay type: cell-based; details: 2 mM ATP
# Method in brief: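 Mouse CFTR expressed in CHO cells; inside-out patches. Phosphorylated channels opened by 2 mM ATP before the potentiator was applied (one potentiator at 200 nM). 5 µM CFTRinh-172 added at the end of each recording for baseline.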
# [12] = molecular target: F236A-CFTR (Homo sapiens, UniProt P13569, F236A); assay: Inside-out patch-clamp of CFTR currents in transfected CHO cells; assay type: cell-based
# F236A-CFTR, sequence (P13569 whole entry F236A): as the sequence (P13569 whole entry G551D) above, with F236A, D551G counted along it
# Method in brief: as §1
# [13] = molecular target: S1141K/G551D-CFTR (Homo sapiens, UniProt P13569, G551D/S1141K); assay: as above; assay type: cell-based
# Method in brief: as §1
# [14] = molecular target: T1, G551D-CFTR; assay: as above; assay type: cell-based
# Method in brief: as §1
# [15] = molecular target: Y304T-CFTR (Homo sapiens, UniProt P13569, Y304T); assay: Inside-out patch-clamp of CFTR currents in transfected CHO cells; assay type: cell-based
# Y304T-CFTR, sequence (P13569 whole entry Y304T, the tested form may be a part): as the sequence (P13569 whole entry G551D) above, with Y304T, D551G counted along it
# Method in brief: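 Relaxation assay: PKA-preactivated channels in 2 mM ATP at −30 mV exposed to test compound through a fast three-barrel perfusion system (dead time ∼30 ms). Current decay after sudden removal of 3 µM compound fitted with a single exponential to give relaxation time constant τ.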
# [16] = molecular target: R347C-CFTR (Homo sapiens, UniProt P13569, R347C); assay: Inside-out patch-clamp of CFTR currents in transfected CHO cells; assay type: cell-based
# Method in brief: as §2
# [17] = molecular target: Q237A-CFTR (Homo sapiens, UniProt P13569, Q237A); assay: Inside-out patch-clamp of CFTR currents in transfected CHO cells; assay type: cell-based
# Method in brief: as §1
# [18] = molecular target: D924N-CFTR (Homo sapiens, UniProt P13569, D924N); assay: as above; assay type: cell-based
# Method in brief: as §1
# [19] = CHO, read-out: Efficacy (% increase) of currents by GLPG1837
structure (smiles),measurement,setting,value
"CC1(C)Cc2c(sc(NC(=O)c3ccn[nH]3)c2C(N)=O)C(C)(C)O1 [GLPG1837, N-(3-carbamoyl-5,5,7,7-tetramethyl-5,7-dihydro-4H-thieno[2,3-c]pyran-2-yl)-lH-pyrazole-5-carboxamide]",ΔΔG,"[1]; GLPG1837, vs WT",-1.29 kcal/mol
same,Relaxation time constant upon removal of GLPG1837,"[1]; mean, n = 5",5.5 ± 1.3
same,EC50,[2],360 ± 40 nM
same,Emax,[2]; [19],283 ± 47%
same,ΔΔG,"[2]; GLPG1837, vs WT",-0.194 kcal/mol
same,EC50,[3],160 ± 50 nM
same,Emax,[3]; [19],666 ± 131%
same,ΔΔG,"[3]; GLPG1837, vs G551D",1.55 kcal/mol
same,Emax,"[4]; CHO, read-out: Efficacy (% increase) of currents by GLPG1837, 30 µM ATP",105 ± 12%
same,EC50,"[4]; EC50 for GLPG1837, 30 µM ATP (Po ∼0.35)",1300 ± 260 nM
same,EC50,"[4]; EC50 for GLPG1837, 2 mM ATP",400 ± 130 nM
same,ΔΔG,"[4]; GLPG1837, 30 µM ATP",-0.954 kcal/mol
same,ΔΔG,"[4]; GLPG1837, 2 mM ATP",-0.256 kcal/mol
same,EC50,[5],460 ± 70 nM
same,Emax,[5]; [19],135 ± 26%
same,ΔΔG,"[5]; GLPG1837, vs WT",-0.337 kcal/mol
same,EC50,[6],220 ± 40 nM
same,Emax,[6]; [19],138 ± 23%
same,ΔΔG,"[6]; GLPG1837, vs WT",0.098 kcal/mol
same,Effect of GLPG1837 on currents,[7],no effect
same,EC50,[8],1140 ± 260 nM
same,Emax,[8]; [19],83 ± 12%
same,Effect of GLPG1837 on currents,[9],no effect
same,Maximal fold increase of currents by GLPG1837 relative to WT-CFTR,[10]; greater than WT-CFTR,20 fold
same,Apparent affinity for GLPG1837 relative to WT-CFTR,[10]; lower than on WT-CFTR,10 fold
same,Potentiation of currents by GLPG1837,[11],does not potentiate
same,EC50,[12],340 ± 140 nM
same,Emax,[12]; [19],81 ± 14%
same,ΔΔG,"[12]; GLPG1837, vs WT",-0.16 kcal/mol
same,EC50,[13],260 ± 20 nM
same,ΔΔG,"[13]; GLPG1837, vs G551D",1.26 kcal/mol
same,EC50,[14],2190 ± 330 nM
same,EC50,[15],> 3000 nM
same,Emax,[15]; [19],> 101%
same,ΔΔG,"[15]; GLPG1837, vs WT",<-1.45 kcal/mol
same,Relaxation time constant upon removal of GLPG1837,"[15]; mean, n = 5",4.7 ± 0.8 s and < 5 s
same,Effect of GLPG1837 on currents,[16]; pH 5.5,effectively potentiates
same,Percent of inhibition of currents by GLPG1837,[16]; pH 7.4,16 ± 3%
same,EC50,[17],920 ± 320 nM
same,Emax,[17]; [19],615%
same,ΔΔG,"[17]; GLPG1837, vs WT",-0.748 kcal/mol
same,EC50,[18],2290 ± 780 nM
same,ΔΔG,"[18]; GLPG1837, vs WT",-1.29 kcal/mol
same,Efficacy (% increase) of currents by GLPG1837,[18]; maximal percent increase,464 ± 73%
